Bim-Bcl-W = inhibitors of Bim-Bcl-W interaction, human. Q92843. bead-based flow cytometry, Bim peptide-Bcl-W binding. inhibition, % at 10 µM. 190,000 tested, 0.02% active. AID 952;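 note: higher means less fluorescent Bim peptide bound to Bcl-W beads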
Target sequence (Q92843 whole entry, looked up): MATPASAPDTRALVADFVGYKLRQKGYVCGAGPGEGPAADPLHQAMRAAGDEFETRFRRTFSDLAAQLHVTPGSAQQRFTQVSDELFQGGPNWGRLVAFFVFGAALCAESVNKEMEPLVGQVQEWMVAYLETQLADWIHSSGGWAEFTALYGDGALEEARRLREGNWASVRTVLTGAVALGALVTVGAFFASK
Bim-Bcl-B = inhibitors of Bim-Bcl-B interaction, human | Q9HD36 | bead-based flow cytometry, Bim peptide-Bcl-B binding | 190,000 tested, 0.073% active | inhibition, % at 10 µM
Bim-Bcl-2 = human Bim-Bcl-2 interaction inhibition; P10415; Bead-based flow cytometry, Bim peptide-Bcl-2 binding; inhibition, % at 10 µM; 190,000 tested, 0.06% active; AID 950; in the data active = inhibition above about 40%
Biofilm kill mix = mixtures killing C. albicans biofilm; 120,000 tested, 0.02% active; inhibition, % at 7.6 µM; AID 1242; C. albicans biofilm persisters + clotrimazole, fluorescence viability; primary screen in compound mixtures of four per well;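 note: compounds exposed to preformed 24 h biofilms for 48 h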
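Test system: C. albicans CAF4-2 wild-type biofilms; buffer or medium: RPMI/MOPS medium, pH 7.0; schedule: 24 h biofilm formation, then 48 h compound exposure, 37 °C; detection: Alamar Blue fluorescence; measure: percent inhibition of biofilm viability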
Bim-Bfl-1 = disrupts Bim binding to human Bfl-1; Bead-based flow cytometry, Bim-Bfl-1 binding inhibition; inhibition, % at 10 µM; 190,000 tested, 0.12% active; AID 1008
Target sequence (Q16548 whole entry, looked up): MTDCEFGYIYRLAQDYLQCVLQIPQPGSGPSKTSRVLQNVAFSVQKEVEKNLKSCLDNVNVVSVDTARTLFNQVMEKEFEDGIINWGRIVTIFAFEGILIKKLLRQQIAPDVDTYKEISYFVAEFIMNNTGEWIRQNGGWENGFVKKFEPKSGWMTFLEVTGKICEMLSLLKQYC
Bim-Bcl-XL = human Bim-Bcl-XL interaction inhibition; 190,000 tested, 0.04% active; Q07817; inhibition, % at 10 µM; Bim peptide-Bcl-XL binding, bead flow cytometry, fluorescence
Bim-Bcl-XL DR = confirmation of regulators of human Bim-Bcl-XL interaction. 40 tested, under 10 active. shares compounds with Bim-Bfl-1. AID 2084. bead-based flow cytometry, Bim-Bcl-XL binding. inhibition of binding at 100 µM; call rule not given here
Hits are given with their value; 0 = inactive; - = no result shown. Most compounds without a hit are left out; they make up all but 0.17% or so of the library. Cut-off read from the data, not from the text of the source, unless noted: active = inhibition above about 40%.

SMILES | Bim-Bcl-W | Bim-Bcl-B | Bim-Bcl-2 | Biofilm kill mix | Bim-Bfl-1 | Bim-Bcl-XL | Bim-Bcl-XL DR
O=C1C(Cl)=C(N2CCN(c3ccccc3[N+](=O)[O-])CC2)C(=O)c2ccccc21 | 0 | 0 | 0 | 0 | 68.0 | 0 | 0
Cc1nnc(Sc2cc(NCCCO)c([N+](=O)[O-])c3nonc23)s1 | 0 | 0 | 0 | 0 | 0 | 0 | -
COc1cc2[nH]c(=S)nc(NCCc3ccc(C)cc3)c2cc1OC | 0 | 0 | 0 | 0 | 0 | 0 | -
CCN(CC)S(=O)(=O)c1ccc2oc(SCC3CN=C(c4ccc(OC)cc4)S3)nc2c1 (stereo unspecified) | 0 | 0 | 0 | - | 0 | 0 | -
O=[N+]([O-])c1cc(Cl)ccc1N1CCCC1 | 0 | 0 | 0 | 0 | 0 | 0 | -
O=C(NCc1ccccc1)c1ccc2nc(-c3ccco3)c(-c3ccco3)nc2c1 | 0 | 0 | 0 | - | 43.0 | 0 | 0
Cc1ccc2cc(C3CC(c4ccco4)=NN3S(C)(=O)=O)c(Cl)nc2c1 (stereo unspecified) | - | - | - | 0 | - | - | -
O=C(NCCCO)c1ccc2nc(-c3ccco3)c(-c3ccco3)nc2c1 | 0 | 0 | 0 | 0 | 52.0 | 0 | -
COc1ccc(N2C(=O)C(Cl)=C(NC3C(=O)N(c4ccccc4)N(C)C3C)C2=O)cc1 (stereo unspecified) | - | - | - | - | - | - | 0
COc1ccc2c3c(cccc13)N(C)N=C2C | 70.0 | 0 | 40.0 | - | 73.0 | 0 | -
COc1ccc(N2C(=O)C(Cl)=C(Oc3cccc(OC)c3)C2=O)cc1 | 0 | 0 | 0 | 0 | 43.0 | 0 | 0
Oc1ccc(NCc2ccccc2OCc2ccccc2)cc1 | 0 | 0 | 0 | 0 | 0 | 0 | 0
CCNCc1ccccc1OCc1ccccc1 | 0 | 0 | 0 | 0 | 0 | 0 | -
O=[N+]([O-])c1c(NCCCO)cc(Sc2nc3ccccc3s2)c2nonc12 | 0 | 0 | 0 | - | 61.0 | 0 | 0
COC(CNC(=O)C1CCCN(S(=O)(=O)c2c(C)noc2/C=C/c2cccs2)C1)OC (stereo unspecified) | 0 | 0 | 0 | 0 | 0 | 0 | -
CC(=O)Nc1ccc(-n2cc(-c3ccccc3)[nH]c2=S)cc1 | 0 | 0 | 0 | 0 | 0 | 0 | 0
CC1(C)COC(c2cccc(C3=NC(C)(C)CO3)n2)=N1 | 0 | 0 | 0 | 0 | 0 | 0 | -
CN1CCN(c2ccc(CNC(=O)c3ccco3)cc2)CC1 | - | - | - | 0 | - | - | -
O=C1N=C(N2CCOCC2)S/C1=C/c1ccc(-c2ccc(F)cc2)o1 | 0 | 0 | 0 | 0 | 0 | 0 | -
Cc1c(N2C(=O)c3ccc4c5c(ccc(c35)C2=O)CC4)c(=O)n(-c2ccccc2)n1C | 0 | 58.0 | 0 | - | 0 | 0 | -
Cc1nnc(Sc2cc(NCCO)c([N+](=O)[O-])c3nonc23)s1 | 0 | 0 | 0 | 0 | 55.0 | 0 | 0
COCCn1c(NCc2ccco2)nc2c1c(=O)[nH]c(=O)n2C | 0 | 0 | 0 | 0 | 0 | 0 | -
COc1ccc(NC(=O)/C(C#N)=C/c2c(C)nn(-c3ccc(F)cc3)c2Cl)cc1OC | 0 | 0 | 0 | 0 | 0 | 0 | -
Cc1ccc(-c2nc3c(c(=O)[nH]c(=O)n3Cc3ccccc3)n2C)o1 | 0 | 0 | 0 | 0 | 40.0 | 0 | -
COc1ccc(NC(=O)/C(C#N)=C/c2c(C)nn(-c3ccc(F)cc3)c2Cl)cc1Cl | 0 | 0 | 0 | 0 | 42.0 | 0 | -

Screening data: PubChem BioAssay, several laboratories
